Laboratory results from ChEMBL document CHEMBL2434935, “Design, syntheses, and characterization of pharmacophore based chemokine receptor CCR5 antagonists as anti prostate cancer agents” (Eur J Med Chem, 2013).
pEC50, pIC50: −log10 of the molar value. The source made the active and inactive calls. The rule behind the calls is not given here.

Columns and labels:
[1] = target: T1, C-C chemokine receptor type 5 (Homo sapiens, UniProt P51681); test: Antagonist activity at CCR5 (unknown origin) expressed in MOLT4 cells transfected with Gqi5 assessed as inhibition of RANTES-induced calcium ion mobilization after 15 mins by microplate reader method; assay type: functional, cell-based, MOLT-4; conditions: for inhibition: MOLT-4
Method in brief: (§1)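 CCR5-MOLT-4 cells transfected with Gqi5 (Lipofectamine 2000), kept in RPMI 1640/10% FBS with penicillin, streptomycin and 1 mg/mL G418 at 37 °C, 5% CO2. At 48 h post-transfection the cells were resuspended in 50:1 HBSS:HEPES buffer and loaded with Fluo4-AM plus probenecid for 45 min. Ligands were added at varying concentrations for 15 min, then RANTES or buffer was added at 16 s. Fluorescence was read at 494/516 nm for 120 s.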

[2] = target: T1, C-C chemokine receptor type 5; test: Agonist activity at CCR5 (unknown origin) expressed in MOLT4 cells transfected with Gqi5 assessed as induction of calcium ion mobilization after 15 mins by microplate reader method; assay type: functional, cell-based; conditions: MOLT-4; method in brief: as §1
Target sequence in this assay (P51681 whole entry, looked up): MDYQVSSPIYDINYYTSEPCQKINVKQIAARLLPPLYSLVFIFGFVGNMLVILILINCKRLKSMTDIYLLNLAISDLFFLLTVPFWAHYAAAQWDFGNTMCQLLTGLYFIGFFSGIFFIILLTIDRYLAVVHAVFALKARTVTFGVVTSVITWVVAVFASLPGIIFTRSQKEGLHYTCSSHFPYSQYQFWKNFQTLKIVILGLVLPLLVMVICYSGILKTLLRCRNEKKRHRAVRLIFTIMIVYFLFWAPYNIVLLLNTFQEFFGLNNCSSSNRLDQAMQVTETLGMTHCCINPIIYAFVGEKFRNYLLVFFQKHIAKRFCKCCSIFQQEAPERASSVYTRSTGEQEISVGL

[3] = Cytotoxicity against mouse NIH/3T3 cells after 48 hrs by neutral red dye uptake assay; assay type: cell-based, NIH3T3; conditions: read-out: TC50
Method in brief: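 NIH-3T3 mouse embryonic fibroblasts grown in medium with 10% newborn calf serum and 1% penicillin:streptomycin. Compounds at various concentrations in DMEM dilution medium for 48 h. After HBSS wash, neutral red 25 µg/mL in DMEM/5% NBCS for 3 ± 0.1 h. Dye extracted with 50% ethanol/1% acetic acid, shaken 20 min, absorbance 540 nm. TC50 by non-linear regression.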

M12 = test: (§2) Antiproliferative activity against human M12 cells after 72 hrs by WST-1 assay; assay type: functional
Method in brief: (§3)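 PC-3 cells kept in serum-free RPMI with L-glutamine, ITS and gentamicin plus 10% FBS. M12 cells got 5% FBS, then after 24 h serum-free medium with 0.01% EGF. Cells plated at 1000/well; after 24 h, drugs added at various concentrations in PBS (controls PBS) for 72 h. Medium then replaced with serum-free medium:WST-1 9:1, absorbance read after 3 h. Non-linear regression fit; mean ± S.E.M., ≥3 experiments in triplicate.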

PC-3 = test: Antiproliferative activity against human PC3 cells after 72 hrs by WST-1 assay; assay type: functional; conditions: for pEC50: PC-3, 72 h, read-out: ED50 (the source's name); method in brief: as §3
[4] = as §2; assay type: functional; conditions: M12, 72 h, read-out: ED50 (the source's name); method in brief: as §3

For `COc1ccc(C2CCN(Cc3ccc(N)cc3)CC2)cc1NC(=O)c1ccccc1`, the pIC50 [1] was 4.11, the inhibition [1] was “Dose-dependent effect” and the Activity [2] was “inactive”.
In the case of `COc1ccc(C2CCN(Cc3ccc(NC(C)=O)cc3)CC2)cc1NC(=O)c1cnccn1`, the pIC50 [1] was 4.23, the inhibition [1] was “Dose-dependent effect” and the Activity [2] was “inactive”.
With `CC(C)Oc1ccc(C2CCN(Cc3ccc([N+](=O)[O-])cc3)CC2)cc1NC(=O)c1cnccn1` the pIC50 [1] was 4.18, the inhibition [1] was “Dose-dependent effect” and the Activity [2] was “inactive”.
With `CCN(CC)c1ccc(CN2CCC(c3ccc(OC(C)C)c(NC(=O)c4cnccn4)c3)CC2)cc1` the pIC50 [1] was 4.21, the inhibition [1] was “Dose-dependent effect” and the Activity [2] was “inactive”.
For `CCOc1ccc(C2CCN(Cc3ccc([N+](=O)[O-])cc3)CC2)cc1NC(=O)c1cnccn1`, the pIC50 [1] was 4.21, the inhibition [1] was “Dose-dependent effect” and the CC50 at 48 h [3] was > 100 µM. The Activity (M12) was “Dose-dependent effect”, the Activity [2] was “inactive” and the Activity (PC-3) was “Dose-dependent effect”. For the same compound, the pEC50 (PC-3) was 3.96.
In the case of `CC(C)Oc1ccc(C2CCN(Cc3ccc([N+](=O)[O-])cc3)CC2)cc1NC(=O)c1ccccc1`, the pIC50 [1] was 4.35, the inhibition [1] was “Dose-dependent effect” and the Activity [2] was “inactive”.
In the case of `COc1ccc(C2CCN(Cc3ccc(N)cc3)CC2)cc1NC(=O)c1cnccn1`, the pIC50 [1] was 4.41, the inhibition [1] was “Dose-dependent effect” and the CC50 at 48 h [3] was > 100 µM. The pEC50 [4] was 4.13, the Activity (M12) was “Dose-dependent effect” and the Activity [2] was “inactive”. For the same compound, the Activity (PC-3) was “Dose-dependent effect” and the pEC50 (PC-3) was 4.14.
With `CCOc1ccc(C2CCN(Cc3ccc(NC(C)=O)cc3)CC2)cc1NC(=O)c1ccccc1` the pIC50 [1] was 3.94, the inhibition [1] was “Dose-dependent effect” and the Activity [2] was “inactive”.
With `CCOc1ccc(C2CCN(Cc3ccc(N)cc3)CC2)cc1NC(=O)c1ccccc1` the pIC50 [1] was 4.20, the inhibition [1] was “Dose-dependent effect” and the Activity [2] was “inactive”.
For `COc1ccc(C2CCN(Cc3ccc([N+](=O)[O-])cc3)CC2)cc1NC(=O)c1ccccc1`, the pIC50 [1] was 4.54, the inhibition [1] was “Dose-dependent effect” and the Activity [2] was “inactive”.
With `CC(=O)Nc1ccc(CN2CCC(c3ccc(OC(C)C)c(NC(=O)c4ccccc4)c3)CC2)cc1` the pIC50 [1] was 4.04, the inhibition [1] was “Dose-dependent effect” and the Activity [2] was “inactive”.
For `CCOc1ccc(C2CCN(Cc3ccc([N+](=O)[O-])cc3)CC2)cc1NC(=O)c1ccccc1`, the pIC50 [1] was 4.55, the inhibition [1] was “Dose-dependent effect” and the Activity [2] was “inactive”.
With `CCN(CC)c1ccc(CN2CCC(c3ccc(OC(C)C)c(NC(=O)c4ccccc4)c3)CC2)cc1` the pIC50 [1] was 3.86, the inhibition [1] was “Dose-dependent effect” and the Activity [2] was “inactive”.
In the case of `COc1ccc(C2CCN(Cc3ccc(NC(C)=O)cc3)CC2)cc1NC(=O)c1ccccc1`, the pIC50 [1] was 4.15, the inhibition [1] was “Dose-dependent effect” and the CC50 at 48 h [3] was 92.2 µM. The pEC50 [4] was 4.10, the Activity (M12) was “Dose-dependent effect” and the Activity [2] was “inactive”. The Activity (PC-3) was “Dose-dependent effect” and the pEC50 (PC-3) was 4.22.
With `COc1ccc(C2CCN(Cc3ccc([N+](=O)[O-])cc3)CC2)cc1NC(=O)c1cnccn1` the pIC50 [1] was 4.14, the inhibition [1] was “Dose-dependent effect” and the Activity [2] was “inactive”.
With `CCN(CC)c1ccc(CN2CCC(c3ccc(OC)c(NC(=O)c4ccccc4)c3)CC2)cc1` the pIC50 [1] was 4.05, the inhibition [1] was “Dose-dependent effect” and the Activity [2] was “inactive”.
For `CC(=O)Nc1ccc(CN2CCC(c3ccc(OC(C)C)c(NC(=O)c4cnccn4)c3)CC2)cc1`, the pIC50 [1] was 4.06, the inhibition [1] was “Dose-dependent effect” and the Activity [2] was “inactive”.
In the case of `CC(C)Oc1ccc(C2CCN(Cc3ccc(N)cc3)CC2)cc1NC(=O)c1cnccn1`, the pIC50 [1] was 4.11, the inhibition [1] was “Dose-dependent effect” and the Activity [2] was “inactive”.
For `CC(C)Oc1ccc(C2CCN(Cc3ccc(N)cc3)CC2)cc1NC(=O)c1ccccc1`, the pIC50 [1] was 4.18, the inhibition [1] was “Dose-dependent effect” and the Activity [2] was “inactive”.
In the case of `CCOc1ccc(C2CCN(Cc3ccc(N)cc3)CC2)cc1NC(=O)c1cnccn1`, the pIC50 [1] was 4.36, the inhibition [1] was “Dose-dependent effect” and the Activity [2] was “inactive”.
In the case of `CCOc1ccc(C2CCN(Cc3ccc(NC(C)=O)cc3)CC2)cc1NC(=O)c1cnccn1`, the pIC50 [1] was 4.33, the inhibition [1] was “Dose-dependent effect” and the CC50 at 48 h [3] was > 100 µM. The pEC50 [4] was 4.24, the Activity (M12) was “Dose-dependent effect” and the Activity [2] was “inactive”. For the same compound, the Activity (PC-3) was “Dose-dependent effect” and the pEC50 (PC-3) was 4.30.
With `CCN(CC)c1ccc(CN2CCC(c3ccc(OC)c(NC(=O)c4cnccn4)c3)CC2)cc1` the pIC50 [1] was 4.25, the inhibition [1] was “Dose-dependent effect” and the Activity [2] was “inactive”.
With `CCOc1ccc(C2CCN(Cc3ccc(N(CC)CC)cc3)CC2)cc1NC(=O)c1ccccc1` the pIC50 [1] was 4.19, the inhibition [1] was “Dose-dependent effect” and the CC50 at 48 h [3] was 49.5 µM. The pEC50 [4] was 4.80, the Activity (M12) was “Dose-dependent effect” and the Activity [2] was “inactive”. The Activity (PC-3) was “Dose-dependent effect” and the pEC50 (PC-3) was 4.06.
With `CCOc1ccc(C2CCN(Cc3ccc(N(CC)CC)cc3)CC2)cc1NC(=O)c1cnccn1` the pIC50 [1] was 4.29, the inhibition [1] was “Dose-dependent effect” and the CC50 at 48 h [3] was 46.9 µM. The pEC50 [4] was 4.73, the Activity (M12) was “Dose-dependent effect” and the Activity [2] was “inactive”. The Activity (PC-3) was “Dose-dependent effect” and the pEC50 (PC-3) was 4.11.
